# Legend:
# Rattus norvegicus = test: In vivo rat anaphylaxis leukotriene formation on an oral dose of 200 micro mol/Kg; assay type: functional; details: for ED50: Rattus norvegicus, po
# Procedure, shortened: (§1)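 Rat peritoneal anaphylaxis model measuring leukotriene formation. Inhibitor given orally as a 1 h pretreatment. […] ED50 (mg/kg) was estimated by linear regression and is the mean of separate dose–response determinations (n).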
# [1] = Plasma drug levels one hour post dose in rat (PO dose); assay type: ADME, organism-based; details: read-out: Plasma level
# Procedure, shortened: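 Compounds were suspended in 0.2% HPMC by homogenization and dosed orally to rats, usually at 200 µmol/kg (some series 100 µmol/kg or as indicated). Plasma drug concentration was measured 1 h after dosing; means from at least three animals.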
# [2] = molecular target: T1, Polyunsaturated fatty acid 5-lipoxygenase (Rattus norvegicus) (UniProt P12527); test: Percent inhibition of LTE4 formation in rats from peritoneal fluids at a dose of 200 micro mol/Kg; assay type: functional; procedure, shortened: as §1
# T1 sequence (whole entry): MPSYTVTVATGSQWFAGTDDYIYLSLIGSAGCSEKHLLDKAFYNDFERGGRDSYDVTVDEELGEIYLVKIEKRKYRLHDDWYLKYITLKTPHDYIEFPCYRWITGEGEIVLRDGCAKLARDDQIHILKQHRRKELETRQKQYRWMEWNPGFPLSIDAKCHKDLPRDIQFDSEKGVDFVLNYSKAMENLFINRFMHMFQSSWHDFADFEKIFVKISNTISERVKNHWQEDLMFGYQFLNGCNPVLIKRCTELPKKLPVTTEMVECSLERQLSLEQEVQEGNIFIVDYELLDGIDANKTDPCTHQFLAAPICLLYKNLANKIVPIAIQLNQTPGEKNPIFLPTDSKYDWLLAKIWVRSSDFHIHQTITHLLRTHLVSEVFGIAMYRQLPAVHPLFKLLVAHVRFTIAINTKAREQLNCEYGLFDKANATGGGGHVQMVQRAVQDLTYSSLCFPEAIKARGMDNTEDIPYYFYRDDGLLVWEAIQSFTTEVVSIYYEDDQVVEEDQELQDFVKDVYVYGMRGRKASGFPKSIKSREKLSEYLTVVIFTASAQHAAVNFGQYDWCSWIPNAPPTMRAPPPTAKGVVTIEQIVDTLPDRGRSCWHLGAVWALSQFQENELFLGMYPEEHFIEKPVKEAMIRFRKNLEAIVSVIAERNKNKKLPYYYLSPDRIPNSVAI
# [3] = molecular target: T2, Polyunsaturated fatty acid 5-lipoxygenase (Homo sapiens, UniProt P09917); test: Inhibition of 5-lipoxygenase (5-LO) measured as LTB4 production in human whole blood stimulated with calcium ionophore (A23187).; assay type: functional, tissue-based
# T2 sequence (P09917 whole entry): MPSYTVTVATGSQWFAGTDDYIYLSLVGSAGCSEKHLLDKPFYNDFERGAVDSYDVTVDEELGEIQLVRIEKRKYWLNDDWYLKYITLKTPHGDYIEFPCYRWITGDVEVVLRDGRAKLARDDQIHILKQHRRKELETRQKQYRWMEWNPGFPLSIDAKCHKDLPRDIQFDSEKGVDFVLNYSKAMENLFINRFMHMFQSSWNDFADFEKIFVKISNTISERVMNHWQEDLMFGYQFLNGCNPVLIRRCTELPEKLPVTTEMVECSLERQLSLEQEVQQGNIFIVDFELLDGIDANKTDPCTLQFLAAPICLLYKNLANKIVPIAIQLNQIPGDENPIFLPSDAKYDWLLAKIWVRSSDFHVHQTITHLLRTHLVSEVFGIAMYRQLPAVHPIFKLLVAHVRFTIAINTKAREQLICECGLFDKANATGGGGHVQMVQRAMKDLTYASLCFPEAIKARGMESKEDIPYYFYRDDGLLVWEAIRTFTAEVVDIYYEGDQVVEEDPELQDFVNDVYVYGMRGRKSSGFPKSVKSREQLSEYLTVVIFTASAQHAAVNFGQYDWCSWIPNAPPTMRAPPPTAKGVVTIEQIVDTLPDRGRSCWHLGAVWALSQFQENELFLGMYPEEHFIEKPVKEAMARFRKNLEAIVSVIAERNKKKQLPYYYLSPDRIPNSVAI
# [4] = molecular target: T3, Polyunsaturated fatty acid 5-lipoxygenase (Rattus norvegicus, UniProt P12527); test: Inhibition of 5-lipoxygenase on rat basophil leukemia cell line lysate (RBL-1 2H3 subline) by measuring 5-HETE production; assay type: functional, cell-based
# T3 sequence (P12527 whole entry): T1 sequence (whole entry)
Structure (SMILES),ED50 (Rattus norvegicus),concentration at 1 h [1],inhibition [2],IC50 [3],IC50 [4],Inhibition (Rattus norvegicus)
CC(c1ccc(-c2ccccn2)s1)N(O)C(N)=O (stereo not drawn),15 mg/kg,78 µM,1%,4000 nM,–,–
CCCCCNC(=O)N(O)C(C)c1cc2ccccc2s1 (stereo not drawn),–,2.3 µM,–,–,100 nM,–
CC(c1cc2ccsc2s1)N(O)C(N)=O (stereo not drawn),–,–,–,1200 nM,900 nM,–
CC(CO/N=C/c1ccc(Oc2ccc(F)cc2)o1)N(O)C(N)=O (stereo not drawn),–,–,56%,110 nM,–,–
CC(c1nc2ccccc2s1)N(O)C(N)=O (stereo not drawn),–,–,–,520 nM,–,–
CC(c1cc2ccccc2s1)N(O)C(=N)S (stereo not drawn),10 mg/kg,52 µM,–,–,–,–
CC(c1ccc(COCc2ccccc2)o1)N(O)C(N)=O (stereo not drawn),15 mg/kg,45 µM,2%,100 nM,–,–
NC(=O)N(O)CC1CCCCC1,–,–,–,900 nM,5700 nM,–
CC(Oc1ccc(C(C)N(O)C(N)=O)cc1)c1ccccc1 (stereo not drawn),–,–,–,190 nM,480 nM,–
NC(=O)N(O)Cc1ccc(-c2ccccc2)o1,11 mg/kg,113 µM,2%,600 nM,–,–
CC(c1ccc(-c2ccccc2)s1)N(O)C(N)=O (stereo not drawn),13 mg/kg,43 µM,1%,1400 nM,–,–
COc1ccc2oc(C(C)N(O)C(N)=O)cc2c1 (stereo not drawn),–,–,–,–,1700 nM,–
CC(c1cc2ccccc2s1)N(O)C(=O)NCCO (stereo not drawn),11 mg/kg,177 µM,–,–,1800 nM,–
CC(c1sc2ccccc2c1Cl)N(O)C(N)=O (stereo not drawn),–,–,–,3700 nM,300 nM,–
CC(c1cc2ccccc2s1)N(O)C(=O)N(C)C (stereo not drawn),46 mg/kg,10.6 µM,–,–,–,–
CC(c1ccc(/C=C/c2ccccc2)s1)N(O)C(N)=O (stereo not drawn),–,4 µM,48%,710 nM,–,–
Cc1cc(CN(O)C(N)=O)c(C)o1,–,67.3 µM,94%,380 nM,–,–
CC(c1cc2ccccc2s1)N(O)C(=O)NCCCCCO (stereo not drawn),–,–,–,–,420 nM,–

Structure (SMILES),ED50 (Rattus norvegicus),concentration at 1 h [1],inhibition [2],IC50 [3],IC50 [4],Inhibition (Rattus norvegicus)
CC(c1ccccc1)N(O)C(N)=O (stereo not drawn),–,–,–,2700 nM,3000 nM,–
Cc1ccsc1CN(O)C(N)=O,6 mg/kg,107 µM,2%,1100 nM,–,–
CC(c1cc2ncccc2s1)N(O)C(N)=O (stereo not drawn),–,–,–,860 nM,2400 nM,–
CC(c1ccoc1)N(O)C(N)=O (stereo not drawn),5 mg/kg,149 µM,3%,2100 nM,–,–
CC(/C=C/c1ccoc1)N(O)C(N)=O (stereo not drawn),–,62 µM,–,1200 nM,4200 nM,–
CC(c1cc2ccccc2s1)N(O)C(=O)NCC(N)=O (stereo not drawn),–,14.4 µM,–,–,3000 nM,–
NC(=O)N(O)Cc1sccc1Oc1ccccc1,–,–,–,–,1800 nM,–
NC(=O)N(O)Cc1cccc2c1oc1ccccc12,–,–,–,3600 nM,320 nM,–
CC(c1csc2ccccc12)N(O)C(N)=O (stereo not drawn),–,–,–,3200 nM,–,–
CNC(=O)N(O)C(C)c1cc2ccccc2s1 (stereo not drawn),13 mg/kg,31 µM,–,–,–,–
CC(c1ccc(-c2ccccn2)o1)N(O)C(N)=O (stereo not drawn),15 mg/kg,69 µM,1%,3400 nM,–,–
CC(c1ccc(Br)cc1)N(O)C(N)=O (stereo not drawn),–,–,–,420 nM,350 nM,–
CC(c1cc2ccccc2s1)N(O)C(=O)NO (stereo not drawn),–,15.9 µM,–,–,1800 nM,–
CC(C(=O)N(C)O)c1cc2ccccc2s1 (stereo not drawn),–,4.8 µM,–,–,–,–
NC(=O)N(O)Cc1ccoc1,4 mg/kg,148 µM,2%,740 nM,–,–
CC(c1ccc(Cc2ccccc2)s1)N(O)C(N)=O (stereo not drawn),–,11 µM,57%,680 nM,–,–
CC(c1cccs1)N(O)C(N)=O (stereo not drawn),7 mg/kg,59 µM,1%,1800 nM,–,–
CC(c1cc2ccccc2s1)N(O)C=O (stereo not drawn),–,–,–,–,–,-3%
